Source: ChEMBL document CHEMBL4765345, “Design, synthesis, and biological evaluation of dual targeting inhibitors of histone deacetylase 6/8 and bromodomain BRPF1” (Eur J Med Chem, 2020)

Legend:
Histone deacetylase 1 = Histone deacetylase 1 (Homo sapiens, UniProt Q13547); assay: Inhibition of recombinant human HDAC1 at 10 uM using Z-(Ac)Lys-AMC as substrate after 90 mins by fluorescence based micro plate assay
How it was run: (§1)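 Recombinant human HDAC1 or HDAC6 incubated 90 min at 37 °C with 10.5 μM ZMAL (Z-(Ac)Lys-AMC) and increasing inhibitor concentrations, using a homogeneous fluorescence assay. Fluorescence read at Ex 390/Em 460 nm.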

[1] = target: T1, Protein deacetylase HDAC6 (Homo sapiens) (UniProt Q9UBN7); assay: Inhibition of recombinant human HDAC6 at 1 uM using Z-(Ac)Lys-AMC as substrate after 90 mins by fluorescence based micro plate assay; how it was run: as §1
T1 sequence (whole entry): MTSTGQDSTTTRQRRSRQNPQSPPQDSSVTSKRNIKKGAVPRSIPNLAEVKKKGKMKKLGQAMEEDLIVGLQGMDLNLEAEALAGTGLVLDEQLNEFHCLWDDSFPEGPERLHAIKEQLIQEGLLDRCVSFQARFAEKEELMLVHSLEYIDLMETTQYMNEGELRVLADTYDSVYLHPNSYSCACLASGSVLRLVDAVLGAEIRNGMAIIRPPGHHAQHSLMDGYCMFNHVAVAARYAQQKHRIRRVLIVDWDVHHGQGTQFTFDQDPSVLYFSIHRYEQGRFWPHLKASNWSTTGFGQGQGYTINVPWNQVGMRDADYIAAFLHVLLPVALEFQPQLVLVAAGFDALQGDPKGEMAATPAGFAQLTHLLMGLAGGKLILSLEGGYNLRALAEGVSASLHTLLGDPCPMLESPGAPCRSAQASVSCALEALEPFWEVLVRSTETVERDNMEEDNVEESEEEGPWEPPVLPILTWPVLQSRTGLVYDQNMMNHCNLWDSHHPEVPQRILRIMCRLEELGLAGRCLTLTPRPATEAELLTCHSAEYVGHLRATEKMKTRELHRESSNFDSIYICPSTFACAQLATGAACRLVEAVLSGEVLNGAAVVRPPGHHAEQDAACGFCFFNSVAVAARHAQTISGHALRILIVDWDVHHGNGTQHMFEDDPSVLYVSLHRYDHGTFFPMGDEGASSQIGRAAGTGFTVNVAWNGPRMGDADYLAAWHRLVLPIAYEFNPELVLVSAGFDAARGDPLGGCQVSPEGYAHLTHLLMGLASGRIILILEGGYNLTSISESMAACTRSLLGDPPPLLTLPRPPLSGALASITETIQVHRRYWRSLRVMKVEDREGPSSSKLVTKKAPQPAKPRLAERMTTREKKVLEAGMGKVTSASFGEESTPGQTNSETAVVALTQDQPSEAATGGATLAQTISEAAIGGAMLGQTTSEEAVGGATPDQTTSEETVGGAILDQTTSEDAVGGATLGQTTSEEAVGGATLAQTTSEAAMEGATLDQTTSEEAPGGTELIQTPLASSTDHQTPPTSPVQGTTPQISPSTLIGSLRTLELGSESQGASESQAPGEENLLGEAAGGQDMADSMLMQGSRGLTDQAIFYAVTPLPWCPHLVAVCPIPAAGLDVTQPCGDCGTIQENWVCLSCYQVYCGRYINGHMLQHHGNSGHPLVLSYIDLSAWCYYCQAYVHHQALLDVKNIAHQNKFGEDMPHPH

Peregrin = target: T2, Peregrin (Homo sapiens, UniProt P55201); assay: Binding affinity to BRPF1 (unknown origin) by Isothermal titration calorimetry; details: read-out: Kd
T2 sequence (P55201 whole entry): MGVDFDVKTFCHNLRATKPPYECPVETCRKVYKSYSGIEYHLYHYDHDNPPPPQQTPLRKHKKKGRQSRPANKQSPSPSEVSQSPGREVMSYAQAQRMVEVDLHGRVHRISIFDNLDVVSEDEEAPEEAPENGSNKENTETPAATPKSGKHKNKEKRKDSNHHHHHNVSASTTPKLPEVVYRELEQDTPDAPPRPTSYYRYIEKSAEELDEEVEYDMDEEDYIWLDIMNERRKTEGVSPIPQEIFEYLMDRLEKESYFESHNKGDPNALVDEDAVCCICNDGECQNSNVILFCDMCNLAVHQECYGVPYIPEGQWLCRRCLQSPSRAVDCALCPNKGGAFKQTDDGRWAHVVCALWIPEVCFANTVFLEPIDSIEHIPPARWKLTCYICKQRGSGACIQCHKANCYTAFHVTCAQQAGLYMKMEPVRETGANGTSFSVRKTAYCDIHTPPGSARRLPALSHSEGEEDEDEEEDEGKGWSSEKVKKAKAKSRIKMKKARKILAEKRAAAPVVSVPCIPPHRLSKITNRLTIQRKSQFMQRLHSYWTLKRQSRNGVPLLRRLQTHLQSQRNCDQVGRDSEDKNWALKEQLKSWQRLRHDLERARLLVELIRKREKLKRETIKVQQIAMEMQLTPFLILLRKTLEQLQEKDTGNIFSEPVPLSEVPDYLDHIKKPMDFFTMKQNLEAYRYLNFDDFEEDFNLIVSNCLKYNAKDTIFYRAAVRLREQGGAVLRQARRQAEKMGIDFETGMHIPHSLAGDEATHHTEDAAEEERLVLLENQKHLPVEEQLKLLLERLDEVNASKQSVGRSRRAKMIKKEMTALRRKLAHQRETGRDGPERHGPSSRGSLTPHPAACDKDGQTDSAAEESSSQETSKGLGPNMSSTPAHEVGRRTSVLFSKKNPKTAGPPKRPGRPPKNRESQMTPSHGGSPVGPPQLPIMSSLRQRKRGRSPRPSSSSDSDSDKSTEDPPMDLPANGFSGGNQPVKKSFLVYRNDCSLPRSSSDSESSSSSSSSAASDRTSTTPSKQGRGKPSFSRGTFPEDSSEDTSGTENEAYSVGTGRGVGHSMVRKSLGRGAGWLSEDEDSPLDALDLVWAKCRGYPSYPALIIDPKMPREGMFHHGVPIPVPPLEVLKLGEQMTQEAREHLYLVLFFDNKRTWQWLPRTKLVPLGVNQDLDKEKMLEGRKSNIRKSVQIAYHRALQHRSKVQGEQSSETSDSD
How it was run: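 Isothermal titration calorimetry with recombinant BRPF1 (200–400 μM) in the injection syringe titrated into ligand (20–40 μM) in the sample cell. Kd was fitted from the titrations and reported with its P99 interval.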

THP-1 [2] = assay: Antiproliferative activity against human THP-1 assessed as reduction in cell growth at 100 uM by CellTiter-non radioactive cell proliferation assay; type: functional
THP-1 [3] = assay: Antiproliferative activity against human THP-1 assessed as reduction in cell growth at 4 uM by CellTiter-non radioactive cell proliferation assay; type: functional
HL-60 [4] = assay: Antiproliferative activity against human HL60 assessed as reduction in cell growth at 20 uM by CellTiter-non radioactive cell proliferation assay; type: functional
HL-60 [5] = assay: Antiproliferative activity against human HL60 assessed as reduction in cell growth at 4 uM by CellTiter-non radioactive cell proliferation assay; type: functional
How it was run: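 HL60 cells plated at 5000 per well and given inhibitor or DMSO vehicle immediately. Compounds diluted from 200x DMSO stocks; three replicates per concentration. Growth read by CellTiter 96 Aqueous (MTS) assay. GI50 is the concentration cutting metabolically active cells by 50% versus DMSO control, taken from absorbance against log concentration.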

Chain of Histone deacetylase 1 (Q13547 whole entry): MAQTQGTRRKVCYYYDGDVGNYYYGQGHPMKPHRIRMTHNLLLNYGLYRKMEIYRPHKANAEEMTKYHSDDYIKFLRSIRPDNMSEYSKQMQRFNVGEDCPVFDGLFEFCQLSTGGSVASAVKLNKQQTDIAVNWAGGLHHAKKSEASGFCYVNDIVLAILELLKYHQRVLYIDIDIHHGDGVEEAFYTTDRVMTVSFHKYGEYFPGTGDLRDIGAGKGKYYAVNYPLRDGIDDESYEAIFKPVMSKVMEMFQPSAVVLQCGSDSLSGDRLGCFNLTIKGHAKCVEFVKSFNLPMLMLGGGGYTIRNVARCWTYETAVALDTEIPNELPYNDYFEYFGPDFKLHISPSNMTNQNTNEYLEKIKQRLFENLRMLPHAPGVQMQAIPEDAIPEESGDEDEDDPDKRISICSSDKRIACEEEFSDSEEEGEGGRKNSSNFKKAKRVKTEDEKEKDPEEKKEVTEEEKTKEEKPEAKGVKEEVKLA

COc1ccc(C(=O)NO)cc1S(=O)(=O)Nc1ccc2c(c1)cc(C)c(=O)n2C
inhibition (Histone deacetylase 1): 38%
inhibition [1]: 21%
Kd (Peregrin): 67 nM
inhibition at 100 µM (THP-1 [2]): 43%
inhibition at 4 µM (THP-1 [3]): 0%
inhibition at 20 µM (HL-60 [4]): 10%
inhibition at 4 µM (HL-60 [5]): 25%
